Assay outcomes: PubChem, The Scripps Research Institute Molecular Screening Center
DAGLB inh = diacylglycerol lipase beta (human) inhibition; 340,000 compounds, 0.059% hits; AID 504411; inhibition, % at 5.17 µM; Q8NCG7; HEK293T DAGLB membrane lysate, EnzChek fluorogenic substrate; in the data active means inhibition above about 34%;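 further: 0% = enzyme with vehicle and 100% = wells lacking enzyme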
PLC-gamma1 inh = PLC-gamma1 (human) inhibition, primary screen | purified PLC-gamma1, fluorogenic substrate, fluorescence | inhibition, % at 12.2 µM | 370,000 compounds, 0.84% hits | AID 720700; in the data active means inhibition above about 9.5%
Tb MetRS inh = Trypanosoma brucei MetRS inhibition; 360,000 compounds, 0.4% hits; inhibition, % at 11.9 µM; purified T. brucei MetRS, ATP depletion, Kinase-Glo luminescence; AID 624268;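 active means inhibition above a per-plate cutoff of the control wells' mean inhibition plus 3 SD, cut at about 5.5% in these data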;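 further: 0% = DMSO wells median and 100% = median of wells with control inhibitor compound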
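Material: parasite MetRS enzyme / Replication: singlicate, one well per compound / Signal: luminescence of leftover ATP / Schedule: 2 h aminoacylation at 25 °C after 15 min preincubation / Medium: HEPES-MgCl2-KCl buffer plus DTT, spermine, BSA, pyrophosphatase / Doses: 11.9 µM single point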
PLCb3 inh = inhibitors of human phospholipase C beta3; Q01970; Purified PLC-beta3, fluorogenic substrate, fluorescence; inhibition, % at 12.2 µM; 370,000 compounds, 0.18% hits; AID 720704;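 further: 0% = median of compound wells on plate and 100% = full blocker control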
Target sequence (Q01970 whole entry, looked up): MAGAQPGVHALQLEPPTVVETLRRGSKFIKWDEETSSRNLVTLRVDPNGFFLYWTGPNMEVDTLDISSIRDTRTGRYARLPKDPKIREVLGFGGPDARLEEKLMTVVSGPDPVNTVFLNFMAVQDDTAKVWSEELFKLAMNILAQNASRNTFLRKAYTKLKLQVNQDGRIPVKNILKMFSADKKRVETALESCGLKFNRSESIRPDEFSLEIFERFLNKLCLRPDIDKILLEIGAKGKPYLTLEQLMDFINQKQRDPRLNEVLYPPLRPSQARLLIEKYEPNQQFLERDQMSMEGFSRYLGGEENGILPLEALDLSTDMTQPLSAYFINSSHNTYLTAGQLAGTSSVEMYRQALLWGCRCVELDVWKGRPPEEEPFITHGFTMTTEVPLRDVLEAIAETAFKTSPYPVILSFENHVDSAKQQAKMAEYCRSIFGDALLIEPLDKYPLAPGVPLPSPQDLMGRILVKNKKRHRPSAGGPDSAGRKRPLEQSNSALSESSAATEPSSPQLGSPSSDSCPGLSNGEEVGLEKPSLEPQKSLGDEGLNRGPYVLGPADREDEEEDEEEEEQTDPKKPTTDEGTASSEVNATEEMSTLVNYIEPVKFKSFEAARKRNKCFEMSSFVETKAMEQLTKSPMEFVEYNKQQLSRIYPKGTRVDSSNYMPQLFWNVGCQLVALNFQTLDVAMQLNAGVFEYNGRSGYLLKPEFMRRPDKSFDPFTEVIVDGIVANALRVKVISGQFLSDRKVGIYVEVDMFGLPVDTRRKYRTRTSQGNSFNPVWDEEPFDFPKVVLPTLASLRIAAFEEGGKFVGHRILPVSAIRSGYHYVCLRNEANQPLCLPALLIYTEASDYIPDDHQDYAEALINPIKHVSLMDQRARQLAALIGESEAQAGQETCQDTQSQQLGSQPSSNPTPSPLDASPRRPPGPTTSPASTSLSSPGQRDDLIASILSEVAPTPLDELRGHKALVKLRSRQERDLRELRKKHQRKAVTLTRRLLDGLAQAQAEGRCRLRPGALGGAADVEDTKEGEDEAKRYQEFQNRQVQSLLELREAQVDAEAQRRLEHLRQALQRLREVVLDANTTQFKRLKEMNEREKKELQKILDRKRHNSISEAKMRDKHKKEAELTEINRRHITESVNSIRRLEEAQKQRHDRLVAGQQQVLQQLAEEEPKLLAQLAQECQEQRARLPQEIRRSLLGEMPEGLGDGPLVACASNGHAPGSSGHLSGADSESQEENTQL
HGIII-sPLA2 inh = Blocks human group III sPLA2 activity; AID 743126; Q9NZ20; QFRET BODIPY PC-A2 liposome hydrolysis, fluorescence; 370,000 compounds, 0.56% hits; inhibition, % at 12.2 µM;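 active means inhibition above mean plus 3 SD of compounds lying within the high and low control bounds, cut at about 19% in these data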;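 further: 0% = median of test compound wells and 100% = no enzyme DMSO wells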
PLCg1 ctr = PLC-gamma1 inhibition, counter-screen for PLC-beta3 hits; shares compounds with PLC-gamma1 inh; purified PLC-gamma1, fluorogenic substrate, fluorescence; inhibition, % at 12.3 µM; 3,300 compounds, 3.1% hits; in the data active means inhibition above about 9.5%
PLCb3 confirm = confirmation of human PLC-beta3 inhibitors; 3,300 compounds, 1% hits; inhibition, % at 12.3 µM; shares compounds with PLC-gamma1 inh; AID 743261; purified PLC-beta3, fluorogenic substrate fluorescence
The depositor's hits bear a star; · = not tested or not shown. Most compounds without a hit are left out; they make up all but 1.9% or so of the library. Unless noted, no stated cut-off is given here; in the data, active means inhibition above about 11%; inactive means the rest.

SMILES | DAGLB inh | PLC-gamma1 inh | Tb MetRS inh | PLCb3 inh | HGIII-sPLA2 inh | PLCg1 ctr | PLCb3 confirm
CCNc1nc(OC)nc(N2CCC(Cc3ccccc3)CC2)n1 | -11 | 4 | -2 | 11* | 7 | -4 | -4
COC(=O)c1ccc(C)c(NC(=O)Cn2cnc3ccccc3c2=O)c1 | 0 | 9 | 0 | 11* | 5 | -9 | -7
CC(C)(C)c1ccc(S(=O)(=O)Nc2ccc(C(O)(C(F)(F)F)C(F)(F)F)cc2)cc1 | · | 13* | 0 | 6 | -110 | -3 | -8
CCCOc1ccc(N2CC(C(=O)Nc3ccc(N4CCOCC4)cc3)CC2=O)cc1 (stereo not given) | 1 | -1 | 0 | -2 | -2 | · | ·
CCOc1ccc(C(=O)Oc2cc(C)[nH]c(=O)c2[N+](=O)[O-])cc1OCC | -1 | 10* | 0 | 2 | 9 | 6 | 4
CCCC[C@H]1C2CC(OC(=O)NCCCc3ccccc3)C(C2)[C@H]2CCCCN21 (stereo not given in full) | · | 2 | · | 4 | 5 | · | ·
O=C(C(=O)N1CCN(S(=O)(=O)c2ccc(Cl)cc2)CC1)c1cccc(C(F)(F)F)c1 | · | 0 | · | 4 | 10 | · | ·
CCOc1ccc(NC(=O)C2CCN(S(=O)(=O)c3cccnc3)CC2)cc1 | -1 | 12* | 0 | 7 | 0 | -2 | -2
Cc1ccc(NC(=O)CSc2nnc(-c3cnccn3)n2C)cc1C | -3 | 9.7* | 0 | -8 | 9 | -4 | 0
O=C(Nc1cccc(S(=O)(=O)C(F)F)c1)c1ccc(S(=O)(=O)N2CCCC2)cc1 | -3 | 0 | 1 | 1 | -13 | · | ·
COc1ccc(/C=N/N2CCN(C)CC2)cc1O | 0 | 11* | 0 | 3 | 3 | 5 | 1
Cc1ccc(Sc2ncccc2[N+](=O)[O-])cc1 | -1 | -4 | -1 | -9 | 12 | · | ·
CCCCCNC(=O)[C@@H]1CSC2c3ccccc3C(=O)N21 (stereo not given in full) | -2 | 13* | -2 | 8 | -6 | -1 | 0
CN(C)c1nc(-c2ccccn2)nnc1-c1ccccc1 | 3 | 0 | -1 | -5 | 3 | · | ·
COc1ccccc1CNC(=O)C1CCC(=O)N(CCCN2CCCC2=O)C1 (stereo not given) | 0 | 9.9* | 0 | 2 | 8 | -4 | -2
COCCCNc1nc(N)c([N+](=O)[O-])c(NCc2ccccc2)n1 | -3 | 10* | -1 | 1 | 12 | 5 | -1
CCOc1ccc(NC(=O)CN(C)C(=O)CCCOc2ccc(Cl)c(C)c2)cc1OCC | -1 | 9.6* | 0 | 4 | -14 | -6 | -5
COc1ccc(CN2CCN(c3ccccn3)CC2)c(OC)c1 | -1 | 10* | 1 | 3 | 0 | -8 | 0
Cc1nc(N2CCOCC2)[nH]c(=O)c1[N+](=O)[O-] | 5 | 13* | 0 | -2 | 1 | 1 | 2
CC(=O)Oc1ccc(C(=O)Nc2cccc(C(=O)c3ccc(C)c(C)c3)c2)cc1 | -2 | 15* | -1 | 9 | -26 | -2 | -2
O=C(Nc1ccc2[nH]ccc2c1)c1cc(-c2ccc(Cl)cc2)nc2ccccc12 | · | -14 | · | -19 | 9 | · | ·
CO[C@@H]1CN(C)C(=O)c2cc(NC(=O)Nc3ccc4c(c3)OCO4)ccc2OC[C@@H](C)N(C)C[C@H]1C | · | -6 | 0 | -7 | -3 | · | ·
O=c1cc(SCc2ccccc2)nc[nH]1 | 1 | 12* | 0 | -3 | 5 | -8 | -7
CC(C)Oc1ccccc1/C=N/Nc1ccccc1[N+](=O)[O-] | 26 | 0 | -2 | 2 | 4 | · | ·
CC1Cc2ccccc2N1S(=O)(=O)c1ccc2c(c1)n(C)c(=O)c(=O)n2C (stereo not given) | 1 | 9.6* | -1 | 4 | 5 | -1 | 2
SMILES | DAGLB inh | PLC-gamma1 inh | Tb MetRS inh | PLCb3 inh | HGIII-sPLA2 inh | PLCg1 ctr | PLCb3 confirm
CN(CCc1ccccn1)C1CCCN(S(=O)(=O)c2ccc(F)c(Cl)c2)C1 (stereo not given) | 1 | 11* | -1 | -7 | -7 | -5 | -3
Cc1cc(NC(=O)c2ccco2)no1 | -1 | 18* | 0 | 5 | -2 | -3 | 1
Cc1ccc(C2NC(=O)c3n[nH]c(C)c32)cc1 (stereo not given) | · | -6 | · | -15 | 0 | · | ·
Cc1ccc(NC(=O)CSc2nnc(-c3cc(-c4ccc(Cl)cc4)n[nH]3)n2N)cc1 | · | 2 | · | -1 | 11 | · | ·
O=C1CN(C(=O)c2ccccc2F)C(c2ccccc2)c2cc(Cl)ccc2N1 (stereo not given) | 2 | 10* | -1 | -5 | -1 | -4 | 0
COc1ccccc1C(=O)COC(=O)/C=C/c1ccccc1 | -10 | 9.6* | 0 | -3 | -16 | -6 | -12
O=C(O)C(Cc1ccccc1)N1C(=O)/C(=C/C=C/c2ccco2)SC1=S (stereo not given) | 11 | -1 | 1 | -38 | 1 | · | ·
CN1C(=O)c2cc(NC(=O)Cc3ccccc3)ccc2OC[C@H]2O[C@H](CC(=O)O)CC[C@H]21 | · | -4 | · | -3 | 1 | · | ·
O=C(O)c1cccc(N/N=C(\N=Nc2ccccc2)c2ccccc2)c1 | 21 | 1 | -1 | 0 | 5 | · | ·
CCCCCCSC1=C(C#N)C(=O)NC2(CCCCC2)S1 | 11 | 14* | 0 | 8 | -94 | 1 | 0
COC(=O)Cc1nnn2c1[C@H](C)[C@@H](OC)c1ccc(C(F)(F)F)cc1-2 | · | 4 | · | 1 | 16 | · | ·
CC(O)CN(CCC(N)=O)CCC(N)=O (stereo not given) | 2 | 10* | 0 | 0 | 9 | -1 | -1
CCCCC1CCC(c2nc(-c3ccccn3)no2)CC1 (stereo not given) | -2 | 9.8* | 0 | 3 | 7 | -4 | -4
OC(c1ccccc1)(c1ccccc1)C1CCN(CCCOc2cccc(Cl)c2)CC1 | · | 6 | · | -2 | -16 | · | ·
COc1ccccc1CCn1cnc(-c2ccccc2F)c1CC(C)C | · | 11* | · | 5 | 11 | -7 | -5
C=CCCC1CN(Cc2ccc(OC)cc2)S(=O)(=O)c2c(cccc2N2CCCC2)O1 (stereo not given) | · | 0 | · | 0 | 4 | · | ·
COc1ccccc1NS(=O)(=O)c1cccc(NC(=O)NCCCl)c1 | 2 | 5 | -1 | -7 | 11 | · | ·
O=C(CSc1nc2c(c(C(F)(F)F)n1)CCc1ccccc1-2)NCc1ccccc1 | -4 | 2 | 0 | 0 | 2 | · | ·
CC(=O)Nc1ccc(NC(=O)c2ccc(N(Cc3ccccc3C)S(C)(=O)=O)cc2)cc1 | -3 | 14* | -1 | 0 | 0 | -2 | -1
